Results as given in PMC4874862 (ACS chemical biology, 2016).

B1: 6 × His-HIV-1 IN (wild type full-length HIV-1 integrase) (enzyme)
chain: FLDGIDKAQEEHEKYHSNWRAMASDFNLPPVVAKEIVASCDKCQLKGEAMHGQVDCSPGIWQLDCTHLEGKVILVAVHVASGYIEAEVIPAETGQETAYFLLKLAGRWPVKTVHTDNGSNFTSTTVKAACWWAGIKQEFGIPYNPQSQGVIESMNKELKKIIGQVRDQAEHLKTAVQMAVFIHNFKRKGGIGGYSAGERIVDIIATDIQTKELQKQITKIQNFRVYYRDSRDPVWKGPAKLLWKGEGAVVIQDNSDIKVVPRRKAKIIRDYGKQMAGDDCVASRQDED

Tests used:
full-length HIV-1 IN = full-length HIV-1 IN (Human immunodeficiency virus type 1 group M subtype B, UniProt P12497); experiment: DLS analysis of IN multimerization; assay type: biochemical; conditions: 500 nM BI/D or 3 µM LEDGF/p75 added to 200 nM IN, 30 min
Procedure, shortened: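 Recombinant full-length HIV-1 IN, E. coli-expressed with His or FLAG tag, at 200 nM in filtered 50 mM HEPES pH 7.4, 2 mM DTT, 2 mM MgCl2, 1 M NaCl. Test compound (500 nM) or LEDGF/p75 (3 µM) was added for 30 min. In a sequential arm, compound was added for 30 min, then LEDGF/p75 for 30 min more. DLS was recorded at 25 °C and particle size distribution calculated.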

[1] = target: FLAG-LEDGF/p75 (full length) (UniProt O75475 1-530); experiment: AlphaScreen or HTRF
FLAG-LEDGF/p75 (full length), sequence (O75475 whole entry): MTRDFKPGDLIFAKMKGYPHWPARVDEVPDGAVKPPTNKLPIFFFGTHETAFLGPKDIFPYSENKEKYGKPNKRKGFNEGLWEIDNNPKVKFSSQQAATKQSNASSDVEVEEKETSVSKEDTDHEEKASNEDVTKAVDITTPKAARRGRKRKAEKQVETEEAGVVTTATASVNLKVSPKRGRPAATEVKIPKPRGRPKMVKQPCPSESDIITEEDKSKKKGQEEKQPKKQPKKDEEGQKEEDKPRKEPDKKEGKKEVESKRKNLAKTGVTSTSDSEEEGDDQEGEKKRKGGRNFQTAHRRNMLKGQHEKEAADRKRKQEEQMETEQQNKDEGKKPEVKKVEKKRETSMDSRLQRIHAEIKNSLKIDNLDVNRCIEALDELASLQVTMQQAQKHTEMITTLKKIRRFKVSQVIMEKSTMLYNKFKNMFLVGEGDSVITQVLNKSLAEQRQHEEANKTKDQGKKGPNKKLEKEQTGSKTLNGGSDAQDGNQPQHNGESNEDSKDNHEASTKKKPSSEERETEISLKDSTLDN

Molecule | estimated particle diameter (DLS) after addition to IN (full-length HIV-1 IN) | Kd [1] [nM]
LEDGF/p75: cellular chromatin associated protein, cofactor that binds the HIV-1 IN tetramer; recombinant, His or FLAG tagged | ~ 11 nM | –
B1 | – | 3.32 ± 0.31
